As usually defined, the EC50 is the midpoint of the concentration-response curve. Read a low EC50 as a more potent agent. In general, logD refers to lipophilicity at a set pH, counting ionised and neutral species.

The source of these data is ChEMBL document CHEMBL1140818, “Triazole derivatives as non-nucleoside inhibitors of HIV-1 reverse transcriptase--structure-activity relationships and crystallographic analysis” (Bioorg Med Chem Lett, 2008).

Each structure is given as a SMILES string.

Data set [1] concerns Human immunodeficiency virus 1. Description: Antiviral activity against HIV1 in MT4 cells. Type of data set: functional, organism-based. The conditions noted are these: Human immunodeficiency virus 1, MT4. The essentials: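 HIV-1 infectivity assay in MT-4 cells over 5 days, with virus-induced cell death as the read-out. EC50 is the mean of at least two independent experiments.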

The nature of data set [2]: Selectivity index, ratio of EC50 for MT4 cells to EC50 for HIV1. Format: cell-based. To be noted: human; for Selectivity index: mt4; for selectivity ratio: MT4 cells, read-out: Selectivity index. The essentials:
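Ratio of the cytotoxicity EC50 to the antiviral EC50, both from the 5-day MT-4 assay with virus-induced cell death as the antiviral read-out. Values are means of at least two independent experiments.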

Data set [3] in a line: Partition coefficient, log D of the compound. Format: physicochemical. To be noted: octanol/water.

Regarding `c1ccc(CCSc2nnc(-c3ccsc3)n2Cc2ccccc2)cc1`, the EC50 in data set [1] is above 100 µM. The Selectivity index entry in data set [2] is “Not Active”.

In the case of `c1ccc(Cn2c(SCc3ccccn3)nnc2-c2ccsc2)cc1`, the Selectivity index entry in data set [2] is listed as “Not Active”.

`c1ccc(Cn2c(SCc3ccncc3)nnc2-c2ccsc2)cc1`: in data set [1], a half-maximal effect (EC50) was put at 41.5 µM. For the same compound, in data set [2], the selectivity ratio came to 1.

Take `Clc1ccc(CSc2nnc(-c3ccsc3)n2Cc2ccccc2)cc1`: the 50% effective concentration (EC50) in data set [1] stood at 51.1 µM. In addition, the selectivity ratio in data set [2] is at most 1.

`c1ccc(CSc2nnc(-c3cccs3)n2-c2ccccc2)cc1` yielded an EC50 in data set [1] above 100 µM. For the same compound, in data set [2], the Selectivity index result is “Not Active”.

`c1ccc(CCn2c(SCc3ccccc3)nnc2-c2cccs2)cc1` yielded an EC50 in data set [1] above 100 µM. In addition, the Selectivity index result in data set [2] is listed as “Not Active”.

In the case of `Clc1cccc(Cl)c1CSc1nnc(-c2cccs2)n1Cc1ccccc1`, a half-maximal effect in data set [1] (EC50) was put at 3.45 µM. Also, the selectivity ratio in data set [2] came out at 1.7.

As to `Clc1ccc(CSc2nnc(-c3cccs3)n2Cc2ccccc2)cc1Cl`, in data set [1], the response was half-maximal at 2.4 µM (EC50). In data set [2], the selectivity ratio came to 3.1.

Take `Clc1ccc(Cn2c(SCc3ccccc3)nnc2-c2cccs2)cc1`: the EC50 in data set [1] is above 100 µM.

Turning to `Clc1ccc(Cn2c(SCc3ccccc3)nnc2-c2cccs2)cc1Cl`, the EC50 in data set [1] was above 100 µM. The Selectivity index result in data set [2] was “Not Active”.

In turn, `CCCCCCSc1nnc(-c2ccsc2)n1Cc1ccccc1` registered an EC50 in data set [1] above 100 µM. Further, the Selectivity index result in data set [2] is listed as “Not Active”.

With `Cc1nnc(SCc2ccccc2)n1Cc1ccccc1`, in data set [1], the concentration for a half-maximal effect (EC50) is 23.5 µM. The selectivity ratio in data set [2] amounted to 2.

Regarding `c1ccc(CSc2nnc(-c3ccco3)n2Cc2ccccc2)cc1`, the concentration giving a half-maximal response (EC50) in data set [1] stood at 4.6 µM. In addition, in data set [2], the selectivity ratio was found to be 5.2.

Regarding `c1ccc(CSc2nnc(Cc3cccs3)n2Cc2ccccc2)cc1`, the EC50 in data set [1] is above 100 µM. Besides, the Selectivity index result in data set [2] is recorded as “Not Active”.

In turn, `Clc1ccccc1-c1nnc(SCc2ccccc2)n1Cc1ccccc1` returned an EC50 in data set [1] of 2.85 µM. The selectivity ratio in data set [2] is 2.9.

In data set [1], `CSc1nnc(-c2cccs2)n1Cc1ccccc1` yielded a half-maximal effective concentration (EC50) above 100 µM. For the same compound, the Selectivity index result in data set [2] is recorded as “Not Active”.

Compound `CCCCCCSc1nnc(-c2cccs2)n1Cc1ccccc1` yielded an EC50 in data set [1] above 100 µM. Further, in data set [2], the Selectivity index result is “Not Active”.

`N#Cc1ccc(CSc2nnc(-c3cccs3)n2Cc2ccccc2)cc1`: the EC50 in data set [1] was 23.5 µM. The selectivity ratio in data set [2] is below 1.

For the compound `Clc1ccccc1CSc1nnc(-c2cccs2)n1Cc1ccccc1`, in data set [1], the EC50 is 0.44 µM. In addition, the selectivity ratio in data set [2] was 35.2.

For the compound `N#Cc1ccc(CSc2nnc(-c3ccsc3)n2Cc2ccccc2)cc1`, the EC50 in data set [1] is above 100 µM. In addition, the Selectivity index result in data set [2] is on record as “Not Active”.

The compound `Clc1cccc(CSc2nnc(-c3cccs3)n2Cc2ccccc2)c1Cl` had an EC50 in data set [1] of 0.73 µM. For the same compound, in data set [2], the selectivity ratio worked out at 9.1.

As for `Clc1ccccc1CSc1nnc(-c2ccsc2)n1Cc1ccccc1`, a half-maximal response in data set [1] (EC50) required 0.131 µM. In addition, in data set [2], the selectivity ratio came to 62.

With `Clc1ccc(CSc2nnc(-c3ccsc3)n2Cc2ccccc2)c(Cl)c1`, the half-maximal effective concentration (EC50) in data set [1] worked out at 3.3 µM. Moreover, in data set [2], the selectivity ratio is 2.9.

`Clc1ccc(Cl)c(CSc2nnc(-c3ccsc3)n2Cc2ccccc2)c1` had a concentration giving a half-maximal response (EC50) in data set [1] of 8.95 µM. Further, in data set [2], the selectivity ratio was determined as 1.6.

Take `c1ccc(CCSc2nnc(-c3cccs3)n2Cc2ccccc2)cc1`: the response in data set [1] was half-maximal at 28.5 µM (EC50). In addition, in data set [2], the selectivity ratio is at most 1.

Regarding `c1ccc(Cn2c(SCc3cccnc3)nnc2-c2cccs2)cc1`, in data set [1], the response was half-maximal at 8.3 µM (EC50). In data set [2], the selectivity ratio was 6.

In data set [1], `Clc1cccc(Cl)c1CSc1nnc(-c2ccsc2)n1Cc1ccccc1` displayed a concentration for a half-maximal effect (EC50) above 100 µM. In addition, in data set [2], the Selectivity index entry is given as “Not Active”.

Turning to `c1ccc(Cn2c(SCc3ccc4ccccc4c3)nnc2-c2ccsc2)cc1`, a half-maximal effect in data set [1] (EC50) was put at 0.58 µM. Further, in data set [2], the selectivity ratio was 11.1.

Turning to `Cn1c(SCc2ccccc2)nnc1-c1cccs1`, the EC50 in data set [1] was above 100 µM. For the same compound, the Selectivity index result in data set [2] is “Not Active”.

In turn, `c1ccc(Cn2c(SCc3ccncc3)nnc2-c2cccs2)cc1` yielded a half-maximal effective concentration (EC50) in data set [1] of 4.8 µM. For the same compound, the selectivity ratio in data set [2] stood at 15.

The compound `COc1ccc(CSc2nnc(-c3cccs3)n2Cc2ccccc2)cc1` registered an EC50 in data set [1] of 3 µM. In data set [2], the selectivity ratio came out at 3.8.

The compound `c1ccc(CSc2nnc(-c3cccs3)n2Cc2ccccc2)cc1` came in with a half-maximal effective concentration (EC50) in data set [1] of 3.7 µM. The pH-dependent lipophilicity (logD) in data set [3] was determined as 3.5. The selectivity ratio in data set [2] came out at 8.

`Clc1cccc(CSc2nnc(-c3ccsc3)n2Cc2ccccc2)c1` showed an EC50 in data set [1] of 1.6 µM. The selectivity ratio in data set [2] is 6.3.

In data set [1], `COc1ccc(Cn2c(SCc3ccccc3)nnc2-c2cccs2)cc1` came in with an EC50 above 100 µM. Further, in data set [2], the Selectivity index entry is “Not Active”.

In data set [1], `c1ccc(Cn2c(SCc3ccccn3)nnc2-c2cccs2)cc1` yielded an EC50 of 8.3 µM. Further, the selectivity ratio in data set [2] worked out at 5.

As to `Clc1ccc(CSc2nnc(-c3cccs3)n2Cc2ccccc2)cc1`, the response in data set [1] was half-maximal at 2 µM (EC50). Further, the selectivity ratio in data set [2] is 5.7.

As to `c1ccc(CSc2nnc(-c3cc4ccccc4s3)n2Cc2ccccc2)cc1`, the EC50 in data set [1] was above 100 µM. Moreover, the Selectivity index entry in data set [2] is reported as “Not Active”.

In the case of `Clc1ccc(Cl)c(CSc2nnc(-c3cccs3)n2Cc2ccccc2)c1`, the EC50 in data set [1] stood at 1 µM. For the same compound, the selectivity ratio in data set [2] is 7.9.

On to `c1ccc(Cn2c(SCc3ccc4ccccc4c3)nnc2-c2cccs2)cc1`, for which the EC50 in data set [1] stood at 1.7 µM. Besides, the selectivity ratio in data set [2] was 5.9.

Compound `c1ccc(Cn2c(SCc3cccnc3)nnc2-c2ccsc2)cc1` gave a 50% effective concentration (EC50) in data set [1] of 23 µM. In data set [2], the selectivity ratio came out at 2.

`Clc1cccc(CSc2nnc(-c3cccs3)n2Cc2ccccc2)c1`: the midpoint of the response in data set [1], the EC50, lay at 1.7 µM. The selectivity ratio in data set [2] came out at 5.3.

In data set [1], `COc1ccc(CSc2nnc(-c3ccsc3)n2Cc2ccccc2)cc1` came in with a concentration giving a half-maximal response (EC50) of 5.8 µM. For the same compound, the selectivity ratio in data set [2] is 1.

Consider `Clc1ccc(CSc2nnc(-c3cccs3)n2Cc2ccccc2)c(Cl)c1`, for which the concentration for a half-maximal effect (EC50) in data set [1] was determined as 1.1 µM. The selectivity ratio in data set [2] worked out at 7.7.

On to `CSc1nnc(-c2ccsc2)n1Cc1ccccc1`, for which, in data set [1], the concentration for a half-maximal effect (EC50) was above 100 µM. Moreover, the Selectivity index result in data set [2] is listed as “Not Active”.

Consider `c1ccc(CSc2nnc(-c3ccsc3)n2Cc2ccccc2)cc1`, for which, in data set [1], the 50% effective concentration (EC50) is 9.2 µM. Also, in data set [2], the selectivity ratio was determined as 2.

With `Clc1ccc(CSc2nnc(-c3ccsc3)n2Cc2ccccc2)cc1Cl`, the EC50 in data set [1] worked out at 4.7 µM. Besides, in data set [2], the selectivity ratio was 1.2.

In turn, `c1ccc(CSc2nnc(-c3ccccc3)n2Cc2ccccc2)cc1` displayed an EC50 in data set [1] of 10.5 µM. In addition, the selectivity ratio in data set [2] worked out at 1.1.

In the case of `Clc1cccc(CSc2nnc(-c3ccsc3)n2Cc2ccccc2)c1Cl`, the EC50 in data set [1] amounted to 1.3 µM. The selectivity ratio in data set [2] came out at 5.

For `O=C1Nc2ccc(Cl)cc2C(C#CC2CC2)(C(F)(F)F)O1` (single isomer, unassigned) [EFAVIRENZ], the selectivity ratio in data set [2] was above 6000.
